Assay results reported in paper PMC3375358 (Journal of Medicinal Chemistry, 2012).

What was measured:
[1] = tested on: CREB-mediated gene transcription; test: CREB reporter assay in HEK 293T cells; type: cell-based
Summary of the method: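 Inhibition of CREB-dependent reporter transcription by test compounds was measured in HEK 293T cells, with a top concentration of 50 μM. IC50 values are given as mean ± SD from at least two independent experiments. Where IC50 was not reached at the highest concentration, the value is recorded as >50.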

KIX-KID interaction = KIX-KID interaction (Homo sapiens, UniProt Q92793); test: in vitro renilla luciferase complementation assay for KIX-KID interaction; type: biochemical
Chain of KIX-KID interaction (Q92793 587-666 limits assumed): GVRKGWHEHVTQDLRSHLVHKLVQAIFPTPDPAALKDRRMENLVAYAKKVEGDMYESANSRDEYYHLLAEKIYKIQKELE
Summary of the method: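 KIX-KID binding was measured in vitro by renilla luciferase complementation, with test compounds up to 50 μM. IC50 values are given as mean ± SD from at least two independent experiments. The value is listed as >50 if IC50 was not reached at the top concentration.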

| Structure (SMILES) | activity in cell-based CREB reporter assay (in words) [1] | activity in inhibiting KIX-KID interaction (in words) (KIX-KID interaction) |
| --- | --- | --- |
| Cn1nc(Nc2ccc(Cl)cc2)c2cc3ccccc3cc21 [Compound 6, N-(4-Chlorophenyl)-1-methyl-1H-benzo[f]indazol-3-amine] | inactive |  |
| Clc1ccc(Nc2noc3cc4ccccc4cc23)cc1 [Compound 4, N-(4-Chlorophenyl)-naphtho[2,3-d]isoxazol-3-amine] | very weak activity | inactive |
| O=c1[nH]c2cc3ccccc3cc2c(=O)n1-c1ccc(Cl)cc1 [Compound 3, 3-(4-Chlorophenyl)-benzo[g]quinazoline-2,4-(1H,3H)-dione] | low or no inhibitory activity | neither of these compounds showed any activity |
| O=c1oc2cc3ccccc3cc2c(=O)n1-c1ccc(Cl)cc1 [Compound 2, 3-(4-Chlorophenyl)-2H-naphtho[2,3-e][1,3]oxazine-2,4-(3H)-dione] | low or no inhibitory activity | neither of these compounds showed any activity |
